Test results: publication PMC10664564 (Chemical Science, 2023)

What was measured:
[1] = phase II and III clinical trials, development stopped; cited from earlier work
Recombinant SQS (31-370) = molecular target: T1, Recombinant SQS (31-370) (Homo sapiens, UniProt P37268); assay: In vitro SQS activity assay; format: biochemical; conditions: compound at 1 μM, positive control
T1 sequence (P37268 31-370): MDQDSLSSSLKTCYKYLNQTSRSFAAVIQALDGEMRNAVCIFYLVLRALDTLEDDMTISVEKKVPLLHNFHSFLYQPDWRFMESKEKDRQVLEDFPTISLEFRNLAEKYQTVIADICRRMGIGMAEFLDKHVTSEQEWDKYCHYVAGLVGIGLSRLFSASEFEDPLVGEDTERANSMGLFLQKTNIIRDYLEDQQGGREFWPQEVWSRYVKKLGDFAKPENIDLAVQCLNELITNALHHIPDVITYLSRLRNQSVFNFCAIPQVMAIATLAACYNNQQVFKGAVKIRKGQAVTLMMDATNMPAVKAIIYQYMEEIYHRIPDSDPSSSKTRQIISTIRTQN

HeLa cells = assay: Cell viability assay ± MBCD; format: cell-based, human; conditions: 72 h
How it was run: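 HeLa cells grown 72 h in FBS-containing medium with methyl β-cyclodextrin at 3 mM (a concentration set as non-toxic for HeLa), treated with a range of test compound concentrations; viability read; n = 3, mean ± SD of one biological replicate shown.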

SQS = molecular target: T2, SQS (Homo sapiens, UniProt P37268); assay: Western blot of SQS protein levels in HeLa cells; format: cell-based; conditions: 18 h, 10 μM
T2 sequence (P37268 1-417): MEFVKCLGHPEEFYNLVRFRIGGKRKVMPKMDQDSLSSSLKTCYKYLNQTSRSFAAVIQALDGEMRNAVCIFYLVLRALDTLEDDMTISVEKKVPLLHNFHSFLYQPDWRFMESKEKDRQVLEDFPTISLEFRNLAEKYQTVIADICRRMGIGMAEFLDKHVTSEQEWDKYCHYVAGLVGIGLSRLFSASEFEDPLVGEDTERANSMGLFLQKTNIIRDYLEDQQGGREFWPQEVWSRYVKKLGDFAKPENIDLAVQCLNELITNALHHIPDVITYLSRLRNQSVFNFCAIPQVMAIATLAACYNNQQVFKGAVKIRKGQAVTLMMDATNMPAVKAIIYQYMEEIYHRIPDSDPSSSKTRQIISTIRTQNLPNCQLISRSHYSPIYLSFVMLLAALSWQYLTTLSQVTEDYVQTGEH
How it was run: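 HeLa cells were exposed to test compound, usually for 18 h, and SQS was detected by western blot (n = 2–4). DC50 and Dmax came from an 18 h dose–response (n = 4, mean ± SEM). A time course used 10 μM. Inhibitor arms were pre-incubated 2 h with MG132 (20 μM), chloroquine (20 μM) or MLN4924 (5 μM). A turnover arm used cycloheximide at 100 μg mL−1.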

For `COc1cccc([C@H]2O[C@H](CC(=O)N3CCC(CC(=O)O)CC3)C(=O)N(CC(C)(C)COC(C)=O)c3ccc(Cl)cc32)c1OC` [TAK-475, lapaquistat acetate], the clinical safety finding [1] is listed as “hepatotoxicity accompanied by elevated bilirubin levels”.
In the case of `C=C(CC[C@]12O[C@H](C(=O)O)[C@@](O)(C(=O)O)[C@](C(=O)O)(O1)[C@H](OC(=O)/C=C/[C@@H](C)C[C@@H](C)CC)[C@H]2O)[C@@H](OC(C)=O)[C@H](C)Cc1ccccc1` [ZAA, zaragozic acid A], the “inhibition of SQS activity” value (Recombinant SQS (31-370)) was “completety inhibited the reaction”, the “cell viability under cholesterol depletion” value (HeLa cells; MBCD 3 mM, 5 and 10 μM) was “completely abolish cell viability” and the cell viability (HeLa cells; standard conditions (DMEM 10% FBS)) was “neither ZAA nor KY02111 adversely affected cell viability”.
For `CCNCCN(CC)c1nc(Nc2ccc3ncoc3c2)nc(N[C@@H](C)C2CCCCC2)n1` [LS-102], the “SQS levels, tool compound alone” value (SQS) was “marked accumulation of SQS”.
